Source: ChEMBL document CHEMBL4715813, “Allicin-inspired pyridyl disulfides as antimicrobial agents for multidrug-resistant Staphylococcus aureus” (Eur J Med Chem, 2018)
Converted amounts (≈) assume the structure as drawn.

Key:
[1] = test system: Staphylococcus epidermidis; assay: Antibacterial activity against Staphylococcus epidermidis ATCC 14990 assessed as zone of inhibition by disc diffusion method; format: functional
Staphylococcus aureus [2] = assay: Bactericidal activity against methicillin-resistant Staphylococcus aureus ATCC 43300 assessed as bacterial killing incubated for over night; format: functional
Procedure, shortened: (§1)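 For MBC, 5 μL from each well was spotted on agar and incubated overnight; MBC is the lowest concentration with no visible growth. Ratio taken as MBC over MIC.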

Staphylococcus aureus [3] = assay: Bactericidal activity against heterogeneous vancomycin-intermediate Staphylococcus aureus Mu3 ATCC 700698 assessed as bacterial killing incubated for over night; format: functional; procedure, shortened: as §1
Staphylococcus aureus [4] = assay: Antibacterial activity against vancomycin-intermediate Staphylococcus aureus clinical isolate 12 assessed as bacterial growth inhibition after 20 hrs by broth microdilution assay; format: functional
Procedure, shortened: (§2)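 Broth microdilution: 0.5 McFarland suspension from an overnight culture, diluted 1:100 in cation-adjusted Mueller Hinton broth (CAMHB), given serial dilutions of test agent for 20 h at 37 °C. MIC is the lowest concentration with no visible growth.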

Staphylococcus aureus [5] = assay: Ratio of MBC to MIC against linezolid-resistant Staphylococcus aureus; format: functional; procedure, shortened: as §1
Staphylococcus aureus [6] = assay: Antibacterial activity against methicillin-susceptible Staphylococcus aureus ATCC 25923 assessed as zone of inhibition by disc diffusion method; format: functional
Staphylococcus aureus [7] = assay: Antibacterial activity against linezolid-resistant Staphylococcus aureus assessed as bacterial growth inhibition incubated for 20 hrs by broth dilution method; format: functional; procedure, shortened: as §2
Staphylococcus aureus [8] = assay: Antibacterial activity against methicillin-susceptible Staphylococcus aureus ATCC 25923 in presence of glutathione; format: functional
Procedure, shortened: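 Broth microdilution MIC: a 0.5 McFarland suspension from overnight culture was diluted 1:100 in cation-adjusted Mueller Hinton broth supplemented with glutathione 100 μM. It was exposed to serial dilutions for 20 h at 37 °C. MIC was taken as the lowest concentration with no visible growth.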

Enterococcus faecium = assay: Antibacterial activity against vancomycin-resistant Enterococcus faecium ATCC 700221 assessed as zone of inhibition by disc diffusion method; format: functional
Staphylococcus aureus [9] = assay: Ratio of MBC to MIC against methicillin-resistant Staphylococcus aureus ATCC 43300; format: functional; procedure, shortened: as §1
Staphylococcus aureus [10] = assay: Bactericidal activity against methicillin-susceptible Staphylococcus aureus ATCC 25923 assessed as bacterial killing incubated for over night; format: functional
Procedure, shortened: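 5 μL from each well was spotted on agar and incubated overnight. MBC was taken as the lowest concentration with no visible growth.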

Staphylococcus aureus [11] = assay: Antibacterial activity against methicillin-susceptible Staphylococcus aureus ATCC 25923 in presence of 10% v/v serum; format: functional
Staphylococcus aureus [12] = assay: Antibacterial activity against heterogeneous vancomycin-intermediate resistant Staphylococcus aureus Mu3 ATCC 700698 assessed as zone of inhibition by disc diffusion method; format: functional
Staphylococcus aureus [13] = assay: Antibacterial activity against vancomycin-intermediate resistant Staphylococcus aureus Mu50 ATCC 700699 assessed as bacterial growth inhibition incubated for 20 hrs by broth dilution method; format: functional; procedure, shortened: as §2
Staphylococcus aureus [14] = assay: Antibacterial activity against vancomycin-resistant Staphylococcus aureus clinical isolate 10 assessed as bacterial growth inhibition after 20 hrs by broth microdilution assay; format: functional; procedure, shortened: as §2
Staphylococcus aureus [15] = assay: Antibacterial activity against vancomycin-resistant Staphylococcus aureus HIP11714 assessed as inhibition of bacterial growth incubated for 20 hrs by broth microdilution method; format: functional; settings: HIP11714, 20 h; procedure, shortened: as §2
Staphylococcus aureus [16] = assay: Ratio of MBC to MIC against methicillin-susceptible Staphylococcus aureus ATCC 25923; format: functional; procedure, shortened: as §1
Staphylococcus aureus [17] = assay: Ratio of MBC to MIC against vancomycin-intermediate resistant Staphylococcus aureus Mu50 ATCC 700699; format: functional; procedure, shortened: as §1
Staphylococcus aureus [18] = assay: Ratio of MBC to MIC against heterogeneous vancomycin-intermediate Staphylococcus aureus Mu3 ATCC 700698; format: functional; procedure, shortened: as §1
Staphylococcus aureus [19] = assay: Antibacterial activity against hospital acquired methicillin-resistant Staphylococcus aureus ATCC 43300 assessed as zone of inhibition by disc diffusion method; format: functional
Staphylococcus aureus [20] = assay: Bactericidal activity against vancomycin-intermediate resistant Staphylococcus aureus Mu50 ATCC 700699 assessed as bacterial killing incubated for over night; format: functional; procedure, shortened: as §1
Staphylococcus aureus [21] = assay: Antibacterial activity against methicillin-susceptible Staphylococcus aureus ATCC 25923 in presence of 5% v/v serum; format: functional
Staphylococcus aureus [22] = assay: Antibacterial activity against vancomycin-intermediate resistant Staphylococcus aureus Mu50 ATCC 700699 assessed as zone of inhibition by disc diffusion method; format: functional
Staphylococcus aureus [23] = assay: Antibacterial activity against vancomycin-resistant Staphylococcus aureus HIP11714 assessed as zone of inhibition by disc diffusion method; format: functional
Staphylococcus aureus [24] = assay: Antibacterial activity against methicillin-susceptible Staphylococcus aureus ATCC 25923 assessed as bacterial growth inhibition incubated for 20 hrs by broth dilution method; format: functional; procedure, shortened: as §2
Bacillus anthracis = assay: Antibacterial activity against Bacillus anthracis Sterne 34F2 assessed as zone of inhibition by disc diffusion method; format: functional
Staphylococcus aureus [25] = assay: Antibacterial activity against methicillin-susceptible Staphylococcus aureus ATCC 25923 in presence of 0.05% v/v albumin; format: functional
Staphylococcus aureus [26] = assay: Bactericidal activity against linezolid-resistant Staphylococcus aureus assessed as bacterial killing incubated for over night
Staphylococcus aureus [27] = assay: Antibacterial activity against community acquired methicillin-resistant Staphylococcus aureus BAA 1747 assessed as zone of inhibition by disc diffusion method; format: functional
Enterococcus faecalis = assay: Antibacterial activity against vancomycin-susceptible Enterococcus faecalis ATCC 29212 assessed as zone of inhibition by disc diffusion method; format: functional
Staphylococcus aureus [28] = assay: Antibacterial activity against heterogeneous vancomycin-intermediate Staphylococcus aureus Mu3 ATCC 700698 assessed as bacterial growth inhibition incubated for 20 hrs by broth dilution method; format: functional; procedure, shortened: as §2
Staphylococcus aureus [29] = assay: Antibacterial activity against methicillin-resistant Staphylococcus aureus ATCC 43300 assessed as bacterial growth inhibition incubated for 20 hrs by broth dilution method; format: functional; procedure, shortened: as §2

## CN[C@H](CC(C)C)C(=O)N[C@H]1C(=O)N[C@@H](CC(N)=O)C(=O)N[C@H]2C(=O)N[C@H]3C(=O)N[C@H](C(=O)N[C@H](C(=O)O)c4cc(O)cc(O)c4-c4cc3ccc4O)[C@H](O)c3ccc(c(Cl)c3)Oc3cc2cc(c3O[C@@H]2O[C@H](CO)[C@@H](O)[C@H](O)[C@H]2O[C@H]2C[C@](C)(N)[C@H](O)[C@H](C)O2)Oc2ccc(cc2Cl)[C@H]1O [VANCOMYCIN]
[1]
  diameter of the inhibition zone (DIZ): 24 mm
Staphylococcus aureus [2]
  MBC: 0.78 µM (≈ 1.13 µg/mL)
Staphylococcus aureus [3]
  MBC: 0.78 µM (≈ 1.13 µg/mL)
Staphylococcus aureus [4]
  MIC50: 3.13 µM (≈ 4.54 µg/mL)
  MIC90: 3.13 µM (≈ 4.54 µg/mL)
Staphylococcus aureus [5]
  Ratio: 2
Staphylococcus aureus [6]
  diameter of the inhibition zone (DIZ): 22 mm
Staphylococcus aureus [7]
  MIC: 0.78 µM (≈ 1.13 µg/mL)
Staphylococcus aureus [8]
  MIC: 0.78 µM
Enterococcus faecium
  diameter of the inhibition zone (DIZ): 0 mm
Staphylococcus aureus [9]
  Ratio: 2
Staphylococcus aureus [10]
  MBC: 1.56 µM (≈ 2.26 µg/mL)
Staphylococcus aureus [11]
  MIC: 0.78 µM
Staphylococcus aureus [12]
  diameter of the inhibition zone (DIZ): 20 mm
Staphylococcus aureus [13]
  MIC: 3.13 µM (≈ 4.54 µg/mL)
Staphylococcus aureus [14]
  MIC50: > 50 µM
  MIC90: > 50 µM
Staphylococcus aureus [15]
  MIC: > 50 µM
Staphylococcus aureus [16]
  Ratio: 2
Staphylococcus aureus [17]
  Ratio: 1
Staphylococcus aureus [18]
  Ratio: 1
Staphylococcus aureus [19]
  diameter of the inhibition zone (DIZ): 21 mm
Staphylococcus aureus [20]
  MBC: 3.13 µM (≈ 4.54 µg/mL)
Staphylococcus aureus [21]
  MIC: 0.78 µM
Staphylococcus aureus [22]
  diameter of the inhibition zone (DIZ): 20 mm
Staphylococcus aureus [23]
  diameter of the inhibition zone (DIZ): 11 mm
Staphylococcus aureus [24]
  MIC: 0.78 µM (≈ 1.13 µg/mL)
Bacillus anthracis
  diameter of the inhibition zone (DIZ): 26 mm
Staphylococcus aureus [25]
  MIC: 0.78 µM
Staphylococcus aureus [26]
  MBC: 1.56 µM (≈ 2.26 µg/mL)
Staphylococcus aureus [27]
  diameter of the inhibition zone (DIZ): 20 mm
Enterococcus faecalis
  diameter of the inhibition zone (DIZ): 21 mm
Staphylococcus aureus [28]
  MIC: 0.78 µM (≈ 1.13 µg/mL)
Staphylococcus aureus [29]
  MIC: 0.39 µM (≈ 0.565 µg/mL)
